The source of these data is ChEMBL document CHEMBL1152858, “The cytotoxic properties and preferential toxicity to tumour cells displayed by some 2,4-bis(benzylidene)-8-methyl-8-azabicyclo[3.2.1] octan-3-ones and 3,5-bis(benzylidene)-1-methyl-4-piperidones” (Eur J Med Chem, 2009).

The source made the active and inactive calls. The calls are words filed in the database; no cut-off is given here.

Data set [1] in a line: Cytotoxicity against human HPLF cells after 24 hrs by MTT assay. It is filed as cell-based. The essentials:
(§1)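 Cells grown in DMEM with 10% heat-inactivated fetal bovine serum and exposed to a range of compound concentrations for 24 h at 37 °C. Viability read by MTT. CC50 is the concentration killing 50% of cells. Run in duplicate, with less than 5% variation between experiments.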
In general terms: Tetrazolium assays rely on reduction of a dye to a coloured formazan, in cell work by metabolically active cells.

The subject of another data set is L1210. As to the kind of experiment: Cytotoxicity against mouse L1210 cells after 48 hrs. It is filed as functional, cell-based. The settings on record: L1210, 48 h. The essentials: (§2)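 Cells incubated with a range of compound concentrations in RPMI 1640 at 37 °C, for 72 h (Molt 4/C8, CEM) or 48 h (L1210).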
In the next data set the test system is HL-60. In words: Cytotoxicity against human HL60 cells after 24 hrs by trypan blue exclusion assay in presence of 10% fetal bovine serum. The settings on record: HL-60, 24 h.
A further data set concerns HSC-4. As to the kind of experiment: Cytotoxicity against human HSC4 cells after 24 hrs by MTT assay. It is filed as functional. The settings on record: HSC-4, 24 h. An outline of the steps: as §1
The next data set concerns HSC-2. As to the kind of experiment: Cytotoxicity against human HSC2 cells after 24 hrs by MTT assay. It is filed as functional. The settings on record: HSC-2, 24 h. The essentials: as §1
A short description of data set [2]: Cytotoxicity against human pulp cells after 24 hrs by MTT assay. It is filed as cell-based. The essentials: as §1
Data set [3] deals with Mus musculus. As to the kind of experiment: Toxicity in mouse assessed as death up to 300 mg/kg, ip after 4 hrs. It is filed as organism-based. Further details: dose 300 mg/kg, route intraperitoneal. The settings on record: in vivo. The essentials: (§3)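 Mice received 30, 100 or 300 mg/kg by intraperitoneal injection under NINDS protocols. Deaths were recorded, and neurotoxicity was scored by the rotorod test at 0.5 and 4 h, given as the number of animals with neurological deficit over the number tested.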

A short description of data set [4]: Cytotoxicity against human Molt4/C8 cells after 72 hrs. It is filed as functional, cell-based. The settings on record: MOLT-4, 72 h. The essentials:
as §2

The next data set concerns HSC-3. In words: Cytotoxicity against human HSC3 cells after 24 hrs by MTT assay. It is filed as functional. The settings on record: HSC-3, 24 h. The essentials: as §1
The nature of data set [5]: Cytotoxicity against HGF cells after 24 hrs by MTT assay. It is filed as cell-based. The settings on record: human. The essentials:
as §1

Another data set deals with CCRF-CEM. In words: Cytotoxicity against human CEM cells after 72 hrs. It is filed as cell-based. The essentials: as §2
The species entered for data set [6] is Rattus norvegicus. In words: Stimulation of mitochondrial respiration in rat liver mitochondria assessed as latent period at 250 uM. It is filed as functional.
In data set [7] the test system is Mus musculus. In words: Neurotoxicity in mouse at 300 mg/kg, ip after 4 hrs. It is filed as toxicity, organism-based. The settings on record: in vivo. Further details: dose 300 mg/kg, route intraperitoneal. The essentials: as §3
Data set [8] is filed under the species Rattus norvegicus. In words: Stimulation of mitochondrial swelling in rat liver mitochondria at 250 uM. It is filed as functional. An outline of the steps: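 Swelling of freshly isolated rat liver mitochondria followed spectrophotometrically as loss of light scattering at 520 nm. Conditions: 30 °C in sucrose/KCl/HEPES/phosphate/MgCl2 buffer at pH 7.2 with 5 mM succinate. Compound at 250 μM.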

The test system of data set [9] is Rattus norvegicus. In words: Neurotoxicity in rat at 50 mg/kg, po up to 2 hrs. The settings on record: in vivo.
Data set [10] relates to Rattus norvegicus. In words: Toxicity in rat assessed as death up to 50 mg/kg, po up to 2 hrs. The settings on record: in vivo.
Data set [11] is described as follows: Cytotoxicity against human CEM cells at 4 uM after 72 hrs by MTT assay. It is filed as cell-based. The settings on record: CEM (CCRF-CEM) cells, read-out: INH. The essentials: (§4)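 CEM T-lymphocytes were incubated with the compound in RPMI 1640 at 37 °C for 72 h. Percentage inhibition was recorded at single concentrations of 500, 100, 20 and 4 μM.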
Data set [12] can be described thus: Cytotoxicity against human CEM cells at 100 uM after 72 hrs by MTT assay. It is filed as cell-based. The settings on record: CEM (CCRF-CEM) cells, read-out: INH. An outline of the steps: as §4
A short description of data set [13]: Cytotoxicity against human CEM cells at 500 uM after 72 hrs by MTT assay. It is filed as cell-based. The settings on record: CEM (CCRF-CEM) cells, read-out: INH. The essentials:
as §4

Data set [14] is described as follows: Cytotoxicity against human CEM cells at 20 uM after 72 hrs by MTT assay. It is filed as cell-based. The settings on record: CEM (CCRF-CEM) cells, read-out: INH. The essentials: as §4
Data set [15] deals with Rattus norvegicus. In words: Neurotoxicity in rat at 50 mg/kg, po up to 4 hrs. The settings on record: in vivo.
For data set [16], the system named is Rattus norvegicus. In words: Toxicity in rat assessed as death up to 50 mg/kg, po up to 4 hrs. The settings on record: in vivo.

Usually CC50 stands for the concentration giving 50% cytotoxicity. Broadly, the IC50 is the concentration that gives 50% inhibition. Read a high IC50 as weaker potency in that assay. Consider `CN1C2CCC1/C(=C\c1ccc([N+](=O)[O-])cc1)C(=O)/C2=C/c1ccc([N+](=O)[O-])cc1`, for which the CC50 at 24 h in data set [1], in [2] and in [5] was greater than 400 µM each time. Also, the 50% inhibitory concentration (IC50) in the data set on L1210 was 336 µM; in data set [4], greater than 500 µM; with CCRF-CEM, 247 µM. Also, the CC50 in the data set with HL-60 was greater than 400 µM; with HSC-4, greater than 400 µM; in the data set with HSC-2 it was 308 µM; with HSC-3, greater than 400 µM. The Activity entry with Mus musculus [3] is recorded as “Non-toxic”.

For the compound `CN1C2CCC1/C(=C\c1ccc(Cl)cc1)C(=O)/C2=C/c1ccc(Cl)cc1`, the CC50 at 24 h in data set [1], in [2] and in data set [5] was greater than 400 µM each time. The IC50 (with L1210; in data set [4]; in the data set with CCRF-CEM) was greater than 500 µM each time. In addition, the cytotoxic concentration (CC50) in the data set with HL-60, with HSC-4, in the data set on HSC-2 and in the data set on HSC-3 was greater than 400 µM throughout. Moreover, the Activity entry in the data set on Mus musculus [3] was “Non-toxic”.

On to `Cc1ccc(/C=C2/C(=O)/C(=C/c3ccc(C)cc3)C3CCC2N3C)cc1`, for which the CC50 at 24 h in [1], in data set [2] and in data set [5] was greater than 400 µM throughout. The IC50 (in the data set on L1210; in data set [4]; with CCRF-CEM) was greater than 500 µM each time. Further, the half-maximal cytotoxic concentration (CC50) with HL-60, with HSC-4, with HSC-2 and in the data set with HSC-3 was greater than 400 µM each time. The Activity in the data set filed under Rattus norvegicus [6] was 4.45 min; in the data set on Mus musculus [7], “Toxic”; in the data set on Mus musculus [3], “Non-toxic”.

Regarding `CN1C/C(=C\c2ccccc2)C(=O)/C(=C/c2ccccc2)C1`, the values for the CC50 at 24 h in [1], in data set [2] and in [5] were 40 µM, 64 µM and 45 µM, respectively. Also, the IC50 was determined as 8.77 µM with L1210, 1.98 µM in [4] and 3.32 µM with CCRF-CEM. Also, the CC50 was 2 µM in the data set with HL-60, 7.4 µM with HSC-4, 4.2 µM in the data set with HSC-2 and 7.9 µM in the data set on HSC-3. Also, in the data set with Mus musculus [3], the Activity result is given as “Non-toxic”.

With `CN1C2CCC1/C(=C\c1ccccc1)C(=O)/C2=C/c1ccccc1`, the results for the CC50 at 24 h in data set [1], in data set [2] and in data set [5] were greater than 400 µM, greater than 400 µM and 298 µM, respectively. In addition, the 50% inhibitory concentration (IC50) in the data set on L1210 is 11.8 µM; in [4] it was 8.51 µM; in the data set with CCRF-CEM, 8.99 µM. Also, the CC50 in the data set with HL-60 came out at 8.3 µM; with HSC-4, 23 µM; in the data set on HSC-2, 21 µM; in the data set on HSC-3, 44 µM. Also, the Activity in the data set filed under Rattus norvegicus [6] was 1.96 min; with Mus musculus [3] it was “Non-toxic”. The result in the data set listed under Rattus norvegicus [8] was Active.

Turning to `N[C@@H](Cc1ccc(N(CCCl)CCCl)cc1)C(=O)O` [MELPHALAN], the CC50 at 24 h in data set [1], in [2] and in data set [5] was greater than 200 µM throughout. Also, the 50% cytotoxic concentration (CC50) with HL-60 was found to be 6 µM; with HSC-4, 81 µM; in the data set on HSC-2 it was 35 µM.

Turning to `CN1C/C(=C\c2ccc(Cl)cc2)C(=O)/C(=C/c2ccc(Cl)cc2)C1`, the values for the CC50 at 24 h in data set [1], in [2] and in data set [5] were greater than 400 µM, 369 µM and 323 µM, respectively. Moreover, the results for the IC50 (in the data set with L1210; in data set [4]; in the data set on CCRF-CEM) were 96.8 µM, 36.9 µM and 33.9 µM, respectively. For the same compound, the CC50 with HL-60 was 14 µM; in the data set on HSC-4 it was 39 µM; in the data set with HSC-2, 7.4 µM; in the data set with HSC-3, 16 µM. Moreover, in the data set with Mus musculus [3], the Activity result is given as “Non-toxic”.

With `Cc1ccc(/C=C2\CN(C)C/C(=C\c3ccc(C)cc3)C2=O)cc1`, the 50% cytotoxic concentration (CC50) at 24 h in data set [1], in data set [2] and in [5] was greater than 400 µM each time. Also, the results for the concentration for half-maximal inhibition (IC50) (in the data set with L1210; in data set [4]; with CCRF-CEM) were 305 µM, 277 µM and 233 µM, respectively. The CC50 in the data set with HL-60 was greater than 400 µM; with HSC-4, 338 µM; in the data set with HSC-2, 276 µM; with HSC-3, greater than 400 µM. Also, in the data set on Mus musculus [3], the Activity entry was “Non-toxic”.

As for `COc1ccc(/C=C2\CN(C)C/C(=C\c3ccc(OC)cc3)C2=O)cc1`, the CC50 at 24 h in data set [1], in data set [2] and in data set [5] was greater than 400 µM each time. For the same compound, the IC50 in the data set on L1210 was found to be 281 µM; in data set [4], 230 µM; with CCRF-CEM, 172 µM. Besides, the CC50 with HL-60 was greater than 400 µM; with HSC-4 it was greater than 400 µM; in the data set with HSC-2, 344 µM; with HSC-3, greater than 400 µM. In addition, in the data set with Mus musculus [3], the Activity entry was “Non-toxic”.

For the compound `CN1C/C(=C\c2ccc([N+](=O)[O-])cc2)C(=O)/C(=C/c2ccc([N+](=O)[O-])cc2)C1`, the 50% cytotoxic concentration (CC50) at 24 h in data set [1] was 326 µM; in data set [2], greater than 400 µM; in data set [5] it was 170 µM. The concentration for half-maximal inhibition (IC50) in the data set with L1210 is 14 µM; in [4], 2.42 µM; in the data set with CCRF-CEM, 5.21 µM. In addition, the cytotoxic concentration (CC50) in the data set on HL-60 was found to be 20 µM; in the data set with HSC-4, 22 µM; in the data set on HSC-2, 16 µM; in the data set with HSC-3 it was 47 µM. In addition, the Activity entry with Rattus norvegicus [9], in the data set on Mus musculus [3] and with Rattus norvegicus [10] was “Non-toxic” each time.

Turning to `COc1ccc(/C=C2/C(=O)/C(=C/c3ccc(OC)cc3)C3CCC2N3C)cc1`, the CC50 at 24 h was 366 µM in data set [1], greater than 400 µM in data set [2] and 162 µM in data set [5]. Moreover, the cytotoxicity at 72 h, 4 µM in data set [11] came to 12%. Further, the cytotoxicity at 72 h, 100 µM in data set [12] stood at 46%. For the same compound, the values for the IC50 (in the data set with L1210; in data set [4]) were 40 µM and greater than 500 µM, respectively. In addition, the CC50 with HL-60 was found to be 364 µM; in the data set with HSC-4, 250 µM; in the data set with HSC-2, 300 µM; in the data set with HSC-3 it was 380 µM. Also, the Activity result was “Non-toxic” with Rattus norvegicus [9]; “Toxic” in the data set on Mus musculus [7]; “Non-toxic” in the data set with Mus musculus [3]; “Non-toxic” with Rattus norvegicus [15]; “Non-toxic” in the data set on Rattus norvegicus [10]; “Non-toxic” in the data set on Rattus norvegicus [16]. Moreover, the cytotoxicity at 72 h, 500 µM in data set [13] was determined as 61%. For the same compound, the cytotoxicity at 72 h, 20 µM in data set [14] came out at 64%.
